Experiment [1] deals with Ephrin type-A receptor 5 (Homo sapiens) (UniProt P54756). Briefly: Inhibition of EPHA5 at 1 uM in presence of 10 uM ATP by Select Screen kinase assay relative to untreated control. The procedure, abridged:
(§1)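 Single-point screen at 1 μM against a panel of 220 purified kinases, run by Invitrogen staff as a SelectScreen profiling service. Read-out is percent inhibition of kinase activity.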

For experiment [2], the target named is T1, Inhibitor of nuclear factor kappa-B kinase subunit beta (Homo sapiens) (UniProt O14920).
T1 sequence (whole entry): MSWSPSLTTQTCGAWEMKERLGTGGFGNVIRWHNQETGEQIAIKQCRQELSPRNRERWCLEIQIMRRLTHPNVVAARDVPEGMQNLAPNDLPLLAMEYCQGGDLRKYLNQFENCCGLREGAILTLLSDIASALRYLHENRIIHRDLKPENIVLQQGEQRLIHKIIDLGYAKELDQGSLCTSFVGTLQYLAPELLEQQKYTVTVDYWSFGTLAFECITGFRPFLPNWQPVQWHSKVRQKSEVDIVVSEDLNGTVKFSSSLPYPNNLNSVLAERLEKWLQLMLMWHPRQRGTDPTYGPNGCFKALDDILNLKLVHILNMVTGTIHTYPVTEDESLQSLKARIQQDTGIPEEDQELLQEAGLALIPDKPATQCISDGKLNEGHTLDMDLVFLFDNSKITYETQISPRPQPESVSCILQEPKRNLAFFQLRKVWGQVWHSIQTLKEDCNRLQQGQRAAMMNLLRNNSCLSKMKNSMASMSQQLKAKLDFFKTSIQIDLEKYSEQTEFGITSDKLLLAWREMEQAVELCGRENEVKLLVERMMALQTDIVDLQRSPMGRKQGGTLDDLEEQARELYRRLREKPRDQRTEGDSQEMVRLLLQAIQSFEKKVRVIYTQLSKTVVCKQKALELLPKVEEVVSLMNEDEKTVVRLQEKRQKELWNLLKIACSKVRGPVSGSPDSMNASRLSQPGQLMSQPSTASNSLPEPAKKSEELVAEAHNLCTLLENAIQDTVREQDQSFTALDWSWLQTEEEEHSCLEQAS
Briefly: Inhibition of IKBKB at 1 uM in presence of 10 uM ATP by Select Screen kinase assay relative to untreated control. The procedure, abridged:
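Single-concentration profiling at 1 μM against a panel of 220 purified kinases, run as an outsourced SelectScreen kinase profiling service. Activity is expressed as percent inhibition.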

The target of experiment [3] is Tyrosine-protein kinase Fes/Fps (Homo sapiens) (UniProt P07332). Briefly: Inhibition of FES at 1 uM in presence of 10 uM ATP by Select Screen kinase assay relative to untreated control. Summed up: as §1
Sequence of Tyrosine-protein kinase Fes/Fps (Homo sapiens) (P07332 whole entry): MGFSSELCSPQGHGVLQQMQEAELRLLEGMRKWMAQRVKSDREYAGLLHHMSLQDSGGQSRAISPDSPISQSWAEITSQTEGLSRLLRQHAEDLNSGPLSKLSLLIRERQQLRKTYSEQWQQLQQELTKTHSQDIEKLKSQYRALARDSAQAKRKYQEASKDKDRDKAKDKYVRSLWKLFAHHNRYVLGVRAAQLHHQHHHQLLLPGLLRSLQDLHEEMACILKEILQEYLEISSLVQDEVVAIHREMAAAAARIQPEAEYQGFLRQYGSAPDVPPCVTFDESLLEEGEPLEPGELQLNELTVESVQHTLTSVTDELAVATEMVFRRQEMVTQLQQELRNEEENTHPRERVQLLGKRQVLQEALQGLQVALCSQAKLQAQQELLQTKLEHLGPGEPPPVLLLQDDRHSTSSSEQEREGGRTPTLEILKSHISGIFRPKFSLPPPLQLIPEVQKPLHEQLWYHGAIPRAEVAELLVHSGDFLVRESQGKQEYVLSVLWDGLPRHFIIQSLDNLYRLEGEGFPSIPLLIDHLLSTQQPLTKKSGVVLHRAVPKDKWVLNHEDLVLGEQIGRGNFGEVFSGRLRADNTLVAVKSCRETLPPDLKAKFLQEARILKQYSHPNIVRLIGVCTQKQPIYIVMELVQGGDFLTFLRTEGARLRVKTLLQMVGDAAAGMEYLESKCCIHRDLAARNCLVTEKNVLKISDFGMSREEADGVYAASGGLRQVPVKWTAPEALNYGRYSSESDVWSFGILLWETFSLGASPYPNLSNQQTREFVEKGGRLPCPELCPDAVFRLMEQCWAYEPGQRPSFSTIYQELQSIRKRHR
Experiment [4] addresses T2, Ephrin type-A receptor 1 (Homo sapiens) (UniProt P21709).
T2 sequence (whole entry): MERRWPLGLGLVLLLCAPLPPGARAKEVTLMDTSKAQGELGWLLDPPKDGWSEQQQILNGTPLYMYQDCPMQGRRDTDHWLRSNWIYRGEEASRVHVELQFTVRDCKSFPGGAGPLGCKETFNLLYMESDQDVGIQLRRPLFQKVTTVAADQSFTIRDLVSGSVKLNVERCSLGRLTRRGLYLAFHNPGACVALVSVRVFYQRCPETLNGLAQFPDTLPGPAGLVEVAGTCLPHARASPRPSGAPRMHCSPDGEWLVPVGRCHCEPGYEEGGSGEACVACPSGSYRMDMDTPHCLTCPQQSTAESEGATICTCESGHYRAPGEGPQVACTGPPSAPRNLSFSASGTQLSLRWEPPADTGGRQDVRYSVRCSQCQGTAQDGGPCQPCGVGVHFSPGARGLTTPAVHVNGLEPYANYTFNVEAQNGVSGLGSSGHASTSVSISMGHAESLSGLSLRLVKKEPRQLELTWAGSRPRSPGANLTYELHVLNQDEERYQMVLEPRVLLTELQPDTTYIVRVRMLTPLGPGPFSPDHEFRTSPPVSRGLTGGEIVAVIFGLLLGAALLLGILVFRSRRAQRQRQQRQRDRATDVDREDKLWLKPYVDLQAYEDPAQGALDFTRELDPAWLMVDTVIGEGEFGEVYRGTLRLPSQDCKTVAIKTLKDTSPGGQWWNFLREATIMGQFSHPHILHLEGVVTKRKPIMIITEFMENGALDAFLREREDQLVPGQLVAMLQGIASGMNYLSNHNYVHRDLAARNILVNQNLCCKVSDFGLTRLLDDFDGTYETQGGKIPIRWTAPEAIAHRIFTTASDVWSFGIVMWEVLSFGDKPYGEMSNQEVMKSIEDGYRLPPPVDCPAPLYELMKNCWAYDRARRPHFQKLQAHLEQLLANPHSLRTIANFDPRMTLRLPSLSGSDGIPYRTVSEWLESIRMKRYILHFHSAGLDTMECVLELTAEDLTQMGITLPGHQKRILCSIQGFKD
Briefly: Inhibition of EPHA1 at 1 uM in presence of 10 uM ATP by Select Screen kinase assay relative to untreated control. The procedure, abridged: as §1

Sequence of Ephrin type-A receptor 5 (Homo sapiens) (P54756 whole entry): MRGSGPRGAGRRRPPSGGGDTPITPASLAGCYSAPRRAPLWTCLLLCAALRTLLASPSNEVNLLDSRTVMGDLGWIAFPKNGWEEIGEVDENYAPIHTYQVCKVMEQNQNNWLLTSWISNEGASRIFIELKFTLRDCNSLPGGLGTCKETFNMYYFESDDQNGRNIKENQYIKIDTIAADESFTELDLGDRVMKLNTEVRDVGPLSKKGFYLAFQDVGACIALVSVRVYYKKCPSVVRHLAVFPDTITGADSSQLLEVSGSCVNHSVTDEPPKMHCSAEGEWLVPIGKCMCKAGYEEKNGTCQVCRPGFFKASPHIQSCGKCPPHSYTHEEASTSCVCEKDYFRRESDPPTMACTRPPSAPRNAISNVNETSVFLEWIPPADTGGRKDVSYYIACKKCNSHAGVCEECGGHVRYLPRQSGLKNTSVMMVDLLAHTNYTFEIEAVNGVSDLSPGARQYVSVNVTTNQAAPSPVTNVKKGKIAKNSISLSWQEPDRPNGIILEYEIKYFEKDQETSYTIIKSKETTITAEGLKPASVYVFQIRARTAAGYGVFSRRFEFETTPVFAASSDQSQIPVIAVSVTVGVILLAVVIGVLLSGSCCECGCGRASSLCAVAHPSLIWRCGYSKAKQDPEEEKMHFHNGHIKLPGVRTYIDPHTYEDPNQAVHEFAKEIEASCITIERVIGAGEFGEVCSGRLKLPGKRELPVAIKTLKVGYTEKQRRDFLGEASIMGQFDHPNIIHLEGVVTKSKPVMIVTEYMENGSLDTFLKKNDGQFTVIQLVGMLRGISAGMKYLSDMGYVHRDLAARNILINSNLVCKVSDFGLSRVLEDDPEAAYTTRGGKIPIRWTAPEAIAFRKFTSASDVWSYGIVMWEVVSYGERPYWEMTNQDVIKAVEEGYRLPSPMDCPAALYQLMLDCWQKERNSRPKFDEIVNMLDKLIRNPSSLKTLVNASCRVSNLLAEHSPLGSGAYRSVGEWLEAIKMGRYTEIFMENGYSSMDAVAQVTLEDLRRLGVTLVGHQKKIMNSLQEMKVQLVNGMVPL

In the case of `COc1ccccc1N1CCN(c2ncnc3[nH]nc(Br)c23)CC1`, the inhibition is 11% in experiment [1], 2% in experiment [2], 16% in experiment [3] and 13% in experiment [4].
On to `Cc1n[nH]c2ccc(-c3cncc(OC[C@@H](N)Cc4c[nH]c5ccccc45)c3)cc12`, for which the inhibition in experiment [1] is 1%; in experiment [2], 11%; in experiment [3], 40%; in experiment [4], -1%.
With `O=C(NCCCNc1nc(Nc2cccc(NC(=O)N3CCCC3)c2)ncc1I)c1cccs1`, the inhibition in experiment [1] was 18%; in experiment [2] it was 6%; in experiment [3], 37%; in experiment [4], 13%.
